Cardio protect = protects H9c2 cardiomyocytes from peroxide injury; H2O2 injury protection, ATPLite, 2 h; protection from H2O2 cell death, % at 20 µM; hit rate 0.63% among 360,000; AID 588492;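 active = compounds giving at least 50% protection of heart cells from peroxide-induced death in the single-dose screen, raw or plate-pattern-corrected value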;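 note: 0% = DMSO wells with peroxide and 100% = DMSO wells without peroxide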
HKDC1 inh = blocks human hexokinase HKDC1 activity; inhibition, % at 20 µM; hit rate 0.16% among 340,000; recombinant HKDC1, G6PDH/diaphorase resazurin coupled fluorescence;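 active = inhibition above about 35% when tested at 20 µM, limit read from the data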;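 note: plate controls were DMSO wells with enzyme for no effect and DMSO wells lacking enzyme for full effect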
Target sequence (Q2TB90 whole entry, looked up): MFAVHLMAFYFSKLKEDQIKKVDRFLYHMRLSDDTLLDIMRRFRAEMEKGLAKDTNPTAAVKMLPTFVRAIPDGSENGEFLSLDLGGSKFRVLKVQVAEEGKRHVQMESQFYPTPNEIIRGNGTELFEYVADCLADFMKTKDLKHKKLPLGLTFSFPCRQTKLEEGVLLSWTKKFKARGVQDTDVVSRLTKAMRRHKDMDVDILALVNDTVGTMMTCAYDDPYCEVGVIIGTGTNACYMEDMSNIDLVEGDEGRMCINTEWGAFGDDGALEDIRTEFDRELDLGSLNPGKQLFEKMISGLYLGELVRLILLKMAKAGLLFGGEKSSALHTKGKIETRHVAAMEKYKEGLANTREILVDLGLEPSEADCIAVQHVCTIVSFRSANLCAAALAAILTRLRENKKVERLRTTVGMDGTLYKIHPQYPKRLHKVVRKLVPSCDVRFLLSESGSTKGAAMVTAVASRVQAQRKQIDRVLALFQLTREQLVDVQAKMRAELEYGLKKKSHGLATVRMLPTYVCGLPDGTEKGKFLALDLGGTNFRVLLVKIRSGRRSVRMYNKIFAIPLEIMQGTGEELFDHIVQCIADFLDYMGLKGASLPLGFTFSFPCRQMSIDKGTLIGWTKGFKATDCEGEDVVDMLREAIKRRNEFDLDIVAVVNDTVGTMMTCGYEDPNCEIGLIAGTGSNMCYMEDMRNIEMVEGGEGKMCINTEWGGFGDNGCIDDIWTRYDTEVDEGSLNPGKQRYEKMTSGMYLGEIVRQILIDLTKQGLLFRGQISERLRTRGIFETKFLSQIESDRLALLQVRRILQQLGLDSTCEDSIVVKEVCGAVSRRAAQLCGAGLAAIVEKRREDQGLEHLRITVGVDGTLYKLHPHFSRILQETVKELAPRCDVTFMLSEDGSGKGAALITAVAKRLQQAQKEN
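Assay system: in-house recombinant HK5 (HKDC1) enzyme. Input: HKDC1 at 5 µg/mL. Medium: Tris pH 8.0 buffer with MgCl2, Tween-20, BSA, BME. Dosing: single 20 µM dose. Schedule: 90 min reaction incubation at room temperature, dark. Signal: resazurin-to-resorufin fluorescence via G6PDH and diaphorase coupling, 525/613 nm. Controls: DMSO-enzyme wells negative, buffer-substituted wells positive.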
UCH37 inh = blocks the human deubiquitinase UCH37; Q9Y5K5; purified proteasome/UCH37, Ub-AMC cleavage fluorescence; inhibition, % (concentration not given with the values); hit rate 0.33% among 330,000; AID 588478;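 active = mean inhibition over replicate wells above about 20%, limit read from the data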;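 note: 0% = compound-free wells with enzyme and 100% = wells lacking proteasome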
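system = Proteasome-associated human UCH37 deubiquitinase | amount = 0.15 nM proteasome as dispensed | medium = pH 7.4 Tris-HCl (50 mM) with ovalbumin, ATP-MgCl2, DTT | incubation = 30 min preincubation with enzyme, 25 min cleavage at room temperature | detection = AMC fluorescence 355/460 nm | read-out basis = percent inhibition | controls = no-proteasome and no-compound wells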
Beta2AR agonist = agonists of human beta-2 adrenergic receptor inducing internalization. P07550. Am2.2-beta2AR cells, FAP receptor internalization, flow cytometry. response, % (concentration not given with the values). hit rate 0.43% among 340,000. AID 504454;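 active = response above a set limit, near 3 SD of response in nonfluorescent compounds, cut at about 42% in these data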
PfGluPho inh = PfG6PD (Plasmodium falciparum) enzyme inhibition; inhibition, % at 20 µM; hit rate 0.78% among 350,000; PfGluPho enzyme, NADPH resazurin-diaphorase fluorescence;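 active = inhibition reaching at least a set limit at 20 µM in the primary screen, cut at about 59% in these data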;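 note: 0% = DMSO wells with substrate and 100% = DMSO wells lacking glucose-6-phosphate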
aDG glyco up = increases alpha dystroglycan glycosylation. activation, % at 10 µM. Pro5-aDG cells, alpha-DG glycosylation AlphaScreen (IIH6); 0% Pro5, 100% B10-LARGE cell signal. hit rate 0.22% among 360,000;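 active = activation of at least 8% versus controls, or a plate z-score of at least 8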;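 note: Pro5 are CHO cells carrying HIG-tagged alpha-DG that lacks glycosylation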
* = called active by the depositor; nt = no result shown. An excerpt weighted towards active compounds, which were near 2.1% of everything screened.

SMILES | Cardio protect | HKDC1 inh | UCH37 inh | Beta2AR agonist | PfGluPho inh | aDG glyco up
Cc1c(/C(O)=C2/C(=O)C(=O)N(CCN3CCOCC3)C2c2cccs2)cnn1-c1ccccc1 (stereo not given) | -1 | -2 | 14 | 1 | -17 | 0
COc1cccc(-c2cnc3c(NC(C)=O)cc(-c4cc(OC)c(OC)c(OC)c4)cn23)c1 | 57* | nt | nt | nt | nt | 0
COc1ccc(-c2cc(=O)[nH]c3ccccc23)cc1 | -5 | -1 | -16 | -5 | 4 | 0
O=C(CSc1ncn[nH]1)Nc1nc(-c2ccccc2)cs1 | -1 | -7 | 28* | -2 | -4 | 0
CC(C)c1ccc(/C=C(\c2nc3ccccc3[nH]2)S(=O)(=O)c2ccccc2)cc1 | -20 | 13 | 4 | 42* | -5 | -1
CCOc1ccccc1C=NNC(=O)C(=O)NN=Cc1ccccc1OCC | 14 | -9 | 4 | 3 | -12 | 0
Cn1c(=O)c2c(nc(NCc3ccc4c(c3)OCO4)n2C)n(C)c1=O | 53* | 2 | 1 | 12 | 6 | 0
O=C(O)COc1ccccc1C=NNC(=O)CSc1nc2ccccc2n1Cc1ccccc1 | nt | nt | 4 | nt | nt | nt
CCCCN(C)CCCNC(=O)c1cn(CC)c2ccc(S(=O)(=O)N3CCc4ccccc4C3)cc2c1=O | -29 | 0 | 2 | 11 | 2 | 5
O=C(/C=C/c1ccc2c(c1)OCO2)NCCSCc1c(Cl)cccc1Cl | -14 | 0 | -7 | 77* | 13 | 0
O=C(NN=Cc1cc([N+](=O)[O-])ccc1Cl)c1cnccn1 | nt | nt | 0 | nt | nt | nt
CC(=O)SC(C[N+](=O)[O-])c1cn(C(C)=O)c2ccccc12 (stereo not given) | -11 | 0 | nt | 49* | 63* | 0
Cc1cc(C)nc(NN=Cc2ccc([N+](=O)[O-])o2)n1 | nt | nt | 13 | nt | nt | nt
NC(=S)N=Nc1ccc(NN=C(N)N)cc1 | -11 | 5 | 7 | 1 | 99* | 1
CCOC(=O)/C(=C/c1ccc(OC(=O)c2ccncc2)cc1)C(C)=O | 11 | 12 | 4 | 4 | 3 | 0
O=C(CN1C(=O)C2CC=CCC2C1=O)Nc1nc(-c2ccc(F)c(F)c2)cs1 (stereo not given) | 82* | 1 | nt | 19 | -6 | 0
COC(=O)c1sc(NC(=O)c2oc3ccccc3c2C)nc1C | -6 | -7 | -15 | 4 | -3 | 0
CCOC(=O)C1=C(COC(=O)c2sccc2C)NC(=O)NC1C (stereo not given) | 0 | -7 | 1 | -6 | -15 | 0
CCCCN1C(=O)/C(=C/C=C2\SCCN2C)SC1=S | -19 | 8 | 8 | -53 | -3 | -1
COc1cc(C=NNc2nc(Nc3ccc(C)cc3)nc(-n3nc(C)cc3C)n2)cc(OC)c1OC | nt | nt | -20 | nt | nt | nt
O=C(COC(=O)c1ccc([N+](=O)[O-])o1)Nc1cccc(S(=O)(=O)N2CCCCC2)c1 | 53* | -3 | 3 | -1 | 17 | 0
CC(=O)[C@@H]1[C@@H]2C(=O)N(Cc3ccccc3)C(=O)[C@@H]2C2c3ccccc3C=CN21 (stereo not given in full) | 10 | -2 | 58* | -10 | 11 | 0
Cc1ccccc1C(C(=O)NCc1ccccc1)N(Cc1ccco1)C(=O)c1ccccn1 (stereo not given) | 51* | -5 | 1 | 24 | -2 | 0
Oc1ccc2oc3c(c2c1/C=N/n1cnnc1)CCCC3 | 60* | 14 | nt | -20 | 12 | 0
Cc1c([N+](=O)[O-])cc(N2C(=O)C=CC2=O)cc1[N+](=O)[O-] | -20 | -6 | 5 | 1 | 101* | 1
SMILES | Cardio protect | HKDC1 inh | UCH37 inh | Beta2AR agonist | PfGluPho inh | aDG glyco up
COc1ccc(C=NNC(=O)c2ccn[nH]2)cc1COc1ccc(Cl)cc1Cl | nt | nt | 0 | nt | nt | nt
COc1ccc(NC(=O)/C(Cl)=C(/Cl)S(=O)Cc2ccccc2)cn1 (stereo not given) | -33 | 14 | 4 | 50* | 40 | -1
O=C(c1ccccc1)c1ccc(Cn2cc(-c3ccccc3)nn2)cc1 | -13 | 4 | 0 | -15 | 10 | 4.5*
C#CCOc1nc(Nc2cccc([N+](=O)[O-])c2)nc(OCC#C)n1 | 56* | 14 | 5 | -8 | 3 | 0
O=S(=O)(N=C(c1ccccc1)N1CCOCC1)c1ccc(Cl)cc1 | nt | nt | 2 | nt | nt | nt
O=C1ON=C(c2ccccc2)/C1=C/c1ccco1 | -16 | 6 | 6 | 58* | 20 | 0
CCOc1cc(/C=C2/C(=O)ON=C2C)ccc1OCc1ccccc1F | -22 | 9 | 4 | 77* | -2 | 0
O=c1nc(N/N=C/c2ccccn2)cn[nH]1 | 55* | -9 | nt | 0 | -29 | 0
CN(C)c1ccc(/C=[N+](\[O-])C(C)(C)C=NO)cc1 | nt | nt | 23* | nt | nt | nt
Cc1ccc(NC(=O)N2CCc3ccccc32)cc1C | -29 | -3 | 0 | -1 | 56 | 1
CC(Oc1cccc(Br)c1)C(=O)NNC(=O)c1ccccn1 (stereo not given) | 79* | -6 | 3 | 5 | -11 | 2
Cc1ccc(S(=O)(=O)Oc2ccc(N3C(=O)C4C5CCC(C5)C4C3=O)cc2)cc1 (stereo not given) | -17 | -4 | 2 | 5 | -4 | 1
Cc1ccc(NS(=O)(=O)c2cc(-c3n[nH]c(=O)c4ccccc34)ccc2C)cc1 | 50* | 1 | nt | 1 | 44 | 0
O=C(O)c1cccc(Cn2c(Cl)c(C=NNC(=O)c3cc4ccccc4cc3O)sc2=O)c1 | nt | nt | 22* | nt | nt | nt
C[N+](C)(C)CC(=O)NN=Cc1c2ccccc2cc2ccccc12 | nt | nt | 1 | nt | nt | nt
Cc1ccc(C)c(N=Cc2cc3c(cc2[N+](=O)[O-])OCO3)c1 | 63* | 21 | 0 | 9 | 12 | 0
CCNC(=S)NN=Cc1ccco1 | nt | nt | 5 | nt | nt | nt
Nc1c(N(CCC2=CCCCC2)C(=O)COc2ccc(F)cc2)c(=O)[nH]c(=O)n1Cc1ccccc1 | -3 | -5 | 24* | -3 | -19 | 0
O=[N+]([O-])c1cc(-c2ncccn2)c([N+](=O)[O-])s1 | -27 | 10 | 8 | 12 | 123* | 0
CCOC(=O)/C(C#N)=C1/C=CN(C)C(C)=N1 | 10 | 3 | 21* | 4 | -10 | 0
CN(N=Cc1ccc(Br)o1)C1=NS(=O)(=O)c2ccccc21 | nt | nt | -70 | nt | nt | nt
CC(=O)N(C)C1=C(O)c2ccccc2C(=O)C1=O | -3 | 9 | 9 | 2 | -14 | 0
CCn1c(Cl)c(C=O)s/c1=N\S(=O)(=O)c1ccccc1 | -12 | 2 | nt | 115* | 31 | 0
Fc1ccc(-c2nc3n(n2)Cc2ccccc2-3)cc1 | -22 | 6 | 1 | -20 | 45 | 0
Nc1c(S(=O)(=O)c2ccccc2)c2nc3ccccc3nc2n1Cc1ccco1 | -3 | 5 | -404 | -19 | 10 | 19*
COc1ccc(NC(=O)C(=O)NN=C(C)CC(=O)Nc2ccccn2)c(OC)c1 | nt | nt | 4 | nt | nt | nt
CC1(C)Cc2ccccc2C(Nn2cnnc2)=N1 | 1 | 5 | 1 | 4 | 8 | 0
CC(=O)Nc1cc(-c2cccc(NS(C)(=O)=O)c2)cn2c(-c3cccc(C(C)=O)c3)cnc12 | 78* | nt | nt | nt | nt | 0

Compound activity from PubChem.
